# Experimental data from ChEMBL document CHEMBL1134393, “Synthesis and biological activity of analogues of the antidiabetic/antiobesity agent 3-guanidinopropionic acid: discovery of a novel aminoguanidinoacetic acid antidiabetic agent” (2001).
# Test system: not listed separately
# Assay: In vivo blood glucose was determined in obese, hyperglycemic, hyperinsulinemic, insulin-resistant […] after a dose of 500 mg/kg for 4 days
# Format: functional, Mus musculus
# Outline: (§1)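 KKAy mice (KK female × Ay male cross) allocated to treatment or control groups (n = 6) after pretest glucose. Compound given in food, equivalent to 500 mg/kg per day for 4 days. Nonfasting blood drawn from the retroorbital sinus; glucose measured by autoanalyzer. Result expressed as treated/control glucose ratio (T/C). Wilcoxon rank sum test applied when T/C < 0.80.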
row,Compound,MISS T/C
1,N=C(N)NCCC(=O)O [OMPENACLID],0.52

# Molecular target: Creatine kinase M-type (Oryctolagus cuniculus) (UniProt P00563)
# Assay: In vitro kinase activity (phosphorylation) of creatine kinase was determined
# Sequence of Creatine kinase M-type (Oryctolagus cuniculus) (P00563 whole entry, looked up): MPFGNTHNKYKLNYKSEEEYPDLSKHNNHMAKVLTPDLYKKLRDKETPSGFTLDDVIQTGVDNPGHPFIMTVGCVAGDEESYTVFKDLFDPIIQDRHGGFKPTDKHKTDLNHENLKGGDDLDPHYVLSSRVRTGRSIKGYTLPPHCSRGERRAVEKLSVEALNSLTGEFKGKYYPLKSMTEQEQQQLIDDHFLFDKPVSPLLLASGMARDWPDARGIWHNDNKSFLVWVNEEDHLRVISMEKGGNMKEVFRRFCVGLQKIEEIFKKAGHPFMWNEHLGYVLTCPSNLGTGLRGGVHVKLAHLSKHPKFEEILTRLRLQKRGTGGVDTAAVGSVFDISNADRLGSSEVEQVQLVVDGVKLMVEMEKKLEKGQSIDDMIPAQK
row,Compound,Activity
1,N=C(N)NCCC(=O)O [OMPENACLID],5
2,N=C(N)NNCC(=O)O,0.5
3,CN(CC(=O)O)C(=N)N [CREATINE],100

# Test system: not listed separately
# Assay: In vivo blood glucose was determined in obese, hyperglycemic, hyperinsulinemic, insulin-resistant KKAy mice after a dose of 500 mg/kg for 4 days
# Format: functional, Mus musculus
# Outline: as §1
row,Compound,MISS T/C
1,N=C(N)c1cccn1CCC(=O)O,0.93
2,Nc1ccc[n+](CC(=O)O)c1.[Cl-],0.94
3,Nc1ncnc2nn(CCC(=O)O)cc12,1.08
4,N=C(N)NCC(S)C(=O)O (stereo unspecified),0.83
5,C/N=C(\N)NCCC(=O)O,1.02
6,Cl.N=C(N)SCCCC(=O)O,0.87
7,COC(=O)NC(=N)NCCC(=O)O,0.88
8,N=C(N)N[C@H]1CCCC[C@@H]1C(=O)O,0.93
9,CC(CN=C(N)N)C(=O)O (stereo unspecified),0.86
10,Cl.N=C(N)CCCC(=O)O,0.93
11,NC(=O)NCCC(=O)O,1.06
12,N=C(N)NNCC(=O)O,0.61
13,Nc1cccc(CC(=O)O)n1,1.08
14,Cl.Cl.N/C(=N\CCC(=O)O)c1ccccc1N,0.92
15,N=C(N)NCCS(=O)(=O)O,0.91
16,O=C(O)CCNc1ncccn1,1.01
17,N=C(N)Nc1ccc(C(=O)O)cc1 [4-GUANIDINO-BENZOIC ACID],0.8
18,O=C(O)CCNC1=NCCN1,0.97
19,O=C(O)CCNc1nc2ccccc2[nH]1,0.95
20,Cl.N=C(N)CSCC(=O)O,0.92
21,N=C(N)NCCP(=O)(O)O,0.81
22,O=C(O)CCn1cccn1,1.11
23,Cl.NC(=O)CCN=C(N)N,0.96
24,CCc1cc(O)nc(NCCC(=O)O)n1,0.96
25,N=C(N)c1ccc(CC(=O)O)[nH]1,1.1

row,Compound,MISS T/C
1,O=C(O)CCNC1=NCCS1,0.85
2,O=C(O)Cc1c[nH]cn1 [IMIDAZOLE ACETIC ACID],0.68
3,N=C(N)N[C@H]1CCCC[C@H]1C(=O)O,0.92
4,CC(=O)NC(=N)NCCC(=O)O,0.88
5,N=C(N)NCCc1nnn[nH]1,0.94
6,C/N=C(\NC)SCCC(=O)O.Cl,1.06
7,Cl.N=C(N)S/C=C\C(=O)O,0.95
8,O=C(O)CCNc1[nH]cnc2ncnc1-2,0.85
9,O=C(O)CCNc1nc2ccccc2s1,0.87
10,Cl.NC(N)=NC[C@@H](N)C(=O)O,0.92
11,Cl.N=C(N)SCC(=O)O,0.86
12,CCCCCCN=C(N)NCCC(=O)O,0.85
13,CN(CCC(=O)O)C(=N)N,1.02
14,O=C(O)CCn1ccnc1,0.81
15,Cl.N=C(N)NCCC(=O)NO,1.05
16,Cl.N=C(N)NC/C(=N/O)C(=O)O,0.97
17,O=C(O)CCNc1ccccn1,0.2
18,CNC(CN=C(N)N)C(=O)O.Cl.Cl (stereo unspecified),0.96
19,CSC(=N)NCCC(=O)O,1.1
20,N=C(N)N[C@H]1CCC[C@H]1C(=O)O,0.97
21,N=C(N)NCCCC(=O)O,0.8
22,CCCCCC(CC(=O)O)N=C(N)N (stereo unspecified),0.88
23,N=C(N)NCCc1c[nH]c(S)n1,0.8
24,N#CN/C(N)=N\CCC(=O)O,0.92
25,Nc1cccc[n+]1CCC(=O)[O-],1.07

row,Compound,MISS T/C
1,N=C(N)c1ccccc1NCCC(=O)O,0.73
2,N=C(N)N1CCCCC1CC(=O)O (stereo unspecified),0.91
3,N=C(N)SCCC(=O)O,0.53
4,N=C(N)NC(CC(=O)O)c1ccccc1 (stereo unspecified),0.95
5,N=C(N)NOCC(=O)O,0.83
6,N=C(N)NCC(O)C(=O)O (stereo unspecified),1.1
7,O=C(O)CCNc1nccs1,0.99
8,N=C(N)NCC(Cc1ccccc1)C(=O)O (stereo unspecified),0.93
9,N=C(N)NCC(=O)O [GUANIDINO ACETATE],0.62
10,N=C(N)N[C@H]1CCC[C@@H]1C(=O)O,0.9
11,N[C@@H](Cc1c[nH]cn1)C(=O)O [HISTIDINE],0.8
12,N=C(N)NCCC[C@H](N)C(=O)O [ARGININE],1.02
13,C/N=C(\N)SCCC(=O)O.Cl,0.59
14,NC(N)=NC[C@H](N)C(=O)O,0.35
15,N=C(N)S/C=C\C(=O)O [ZAPA],0.68
16,CCOC(=O)CCN=C(N)N.Cl,0.87
17,N=C(N)N1CCCC(C(=O)O)C1 (stereo unspecified),1
18,CCCCCC(CN=C(N)N)C(=O)O (stereo unspecified),0.79
19,CC(=N)NCCC(=O)O,0.77
20,Nc1ncnc2c1cnn2CCC(=O)O,1.27
21,N/C(=N/CCC(=O)O)N[N+](=O)[O-],0.84
22,CN(C)C(=N)SCCC(=O)O.Cl,1.08
23,N/C(S)=N/CCC(=O)O,0.99
24,CC(CC(=O)O)N=C(N)N (stereo unspecified),0.77

# Molecular target: Sodium- and chloride-dependent creatine transporter 1 (Rattus norvegicus) (UniProt P28570)
# Assay: In vitro [14C]- creatine uptake (1 mM) was determined in rat A10 smooth muscle cells at a concentration of (1 mM)
row,Compound,Inhibition [%]
1,CN(CC(=O)O)C(=N)N [CREATINE],92

# Species on record: Rattus norvegicus
# Assay: (§2) In vitro [14C]- creatine uptake (1 mM) was determined in rat A10 smooth muscle cells at a concentration of (1 mM)
# Format: functional
# Outline: (§3)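 Rat A10 smooth muscle cells grown in DMEM with 10% FBS and used in log-phase growth. Cells washed, then incubated at 37 °C in Hanks buffer (pH 7.4, 10 mM Hepes, 20 mM glucose, 0.2% fatty-acid-free BSA) with [14C]creatine (1 mM) plus test compound (1 mM) for 30–120 min. Ice-cold washes, NaOH lysis, scintillation counting. Uptake normalised to medium specific activity and extract protein; reported as % inhibition.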
row,Compound,Inhibition [%]
1,N=C(N)NNCC(=O)O,36

# Test system: A10
# Assay: as §2
# Format: functional
# Outline: as §3
row,Compound,Inhibition [%]
1,N=C(N)NCCC(=O)O [OMPENACLID],97
